Assay outcomes as filed in PubChem BioAssay.
Most compounds without a hit are left out; they make up all but 3.8% or so of the library.
KCNQ1 inh: human KCNQ1 channel inhibition. AID 2642. CHO-K1 KCNQ1, FluxOR thallium flux fluorescence; hits give high values. B-score at 10 µM. hit rate 1.3% among 310,000;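 active = compounds whose thallium flux B-score, printed positive for inhibition, exceeds three library SD while starting fluorescence stays within three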;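 note: channel opened by potassium depolarization with thallium stimulus after 20 min compound exposure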
KCNQ1 act: potentiates or activates the human KCNQ1 potassium channel; P51787; CHO-K1 KCNQ1, thallium flux FluxOR fluorescence; hits give high values; B-score at 10 µM; hit rate 0.35% among 310,000; AID 2648;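 active = fluorescence ratio B-score, a plate-corrected score, at least three library SD, with initial intensity B-score within 5 SD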
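Assay system: CHO-K1 cells stably expressing KCNQ1; Medium: assay buffer with matched DMSO; Also added: K+/Tl+ depolarizing stimulus; Dosing: single dose; Timing: dye 90 min, compound 20 min, room temperature; Measured by: kinetic FluxOR thallium fluorescence, 10-s 1-Hz baseline, 110-s post-stimulus read; Read-out: peak-minus-minimum fluorescence over initial fluorescence, negative-control normalized, B-scored.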
Kir21 inh: inhibitors of mouse Kir2.1 inward-rectifier potassium channel; P35561; HEK293-Kir2.1, FluxOR thallium flux fluorescence; hits give low values; B-score at 10 µM; hit rate 0.85% among 310,000;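 active = fluorescence ratio B-score at or below minus 3 SD of library scores, with starting-brightness B-score within 2 SD, cut at about -4.2 in these data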;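 note: channel flux triggered by added potassium and thallium sulfate stimulus; B-score of peak minus minimum fluorescence over baseline after thallium stimulus; more negative B-score means stronger Kir2.1 block with less thallium influx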
KCNK3 block: human KCNK3 channel inhibition, primary screen; O14649; CHO-KCNK3 thallium flux, FluxOR fluorescence; hits give low values; B-score at 10 µM; hit rate 0.84% among 340,000; AID 602410;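 active = B-score under library mean minus 4 SD, starting fluorescence ratio at most library mean plus 5 SD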;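 note: more negative B-score means stronger inhibition of thallium flux through KCNK3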
Target sequence (O14649 whole entry, looked up): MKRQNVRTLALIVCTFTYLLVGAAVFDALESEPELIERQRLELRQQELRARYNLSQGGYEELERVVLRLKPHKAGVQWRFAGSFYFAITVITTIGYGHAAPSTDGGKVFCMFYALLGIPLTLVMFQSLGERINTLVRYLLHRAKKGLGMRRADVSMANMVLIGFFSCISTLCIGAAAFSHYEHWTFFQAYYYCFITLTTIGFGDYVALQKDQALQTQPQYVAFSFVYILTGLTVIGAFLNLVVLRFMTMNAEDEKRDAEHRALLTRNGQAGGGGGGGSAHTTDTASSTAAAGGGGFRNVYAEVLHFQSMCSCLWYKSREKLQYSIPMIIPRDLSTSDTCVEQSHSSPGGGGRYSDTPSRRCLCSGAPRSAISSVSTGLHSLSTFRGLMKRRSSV
KCNK9 inh: human KCNK9 channel inhibition | HEK293 KCNK9, FluxOR thallium flux fluorescence; hits give low values | B-score at 10 µM | hit rate 1.2% among 310,000 | AID 488922;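 active = ratio B-score over 3 SD below the library mean, with starting fluorescence within 5 SD of its mean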;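 note: negative B-score means less thallium flux so channel inhibition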
hERG rescue: compounds protecting human hERG from proarrhythmic drug block. activation (rescue from dofetilide block), less the hit threshold, % at 10 µM. hit rate 0.51% among 310,000. AID 1511. CHO-hERG, FluxOR thallium flux, dofetilide IC70 present. Q12809;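 active = activation above the mean of controls blocked by dofetilide plus 5 SD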;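 note: thallium influx through hERG after potassium depolarization seen as dye fluorescence rise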
Starred values were filed as active, the others as inactive; i = inactive; . = no result shown.

SMILES	KCNQ1 inh	KCNQ1 act	Kir21 inh	KCNK3 block	KCNK9 inh	hERG rescue
Cc1ccc(/C(O)=C/C(=O)C(=O)NC23CC4CC(CC(C4)C2)C3)cc1	i	15*	-0.1	i	i	8.5*
C[C@@H]1CN([C@H](C)CO)C(=O)c2cccc(NS(=O)(=O)c3cccs3)c2O[C@H]1CN(C)Cc1ccccc1	.	.	.	i	.	.
CNS(=O)(=O)c1cc(NC(=O)CCCNC(=O)c2ccc(Cl)cc2)ccc1C	i	i	-0.12	i	i	-9
CCN(CC)CCN(C(=O)c1ccc2c(c1)CCCC2)c1nc2c(C)cccc2s1	8*	i	-0.38	i	i	-14
COc1cc(/C=C/C(=O)c2cccc([N+](=O)[O-])c2)cc(OC)c1OC	i	i	-4.7*	i	i	-7
CC(=O)Oc1cccc(NC(=O)c2cccc(C(=O)Nc3cccc(OC(C)=O)c3)c2)c1	i	i	0.01	i	i	-5
CC1CCN(c2nc(-c3cccnc3)nc3scc(-c4ccccc4)c23)CC1	i	i	-0.47	i	i	-10
O=C(NC(=S)N1CCN(c2ccc(C(F)(F)F)cc2[N+](=O)[O-])CC1)c1cccs1	i	10*	0.02	i	i	3
O=C(Nc1ccc(N2CCOCC2)c(Cl)c1)c1ccccc1Cl	i	i	-0.42	i	i	-5
Brc1ccccc1OCCNCc1ccccc1	i	i	-1.3	i	i	-9
Cc1nn(C)c(C)c1CNC(=O)Nc1ccc2c(c1)OCO2	i	i	1.1	i	i	7.4*
Cc1cc(NC(=O)c2sccc2C)n(-c2nc3ccccc3[nH]2)n1	i	i	1.8	i	-7*	-6
CN(C)CC[C@@H](c1ccc(Cl)cc1)c1ccccn1	i	i	-2.8	i	i	-8
Cc1ccc(NC(=O)C2=C(c3ccccc3)S(=O)(=O)CCS2(=O)=O)cc1	i	i	-5.7*	i	i	-7
Cc1ccc(C(=O)C(c2ccccc2)N2Cc3ccccc3C2=N)cc1 (stereo not drawn)	11*	i	-8.3*	i	i	-17
Cn1cc([N+](=O)[O-])c(C(=O)NCc2cc3ccccc3[nH]2)n1	i	i	1.2	i	i	-4
O=[N+]([O-])c1ccc(NNC(=S)Nc2ccc(F)cc2)cc1	7*	i	1.8	i	i	-7
CC(C)CN1C(=S)SC(C)(C)C1n1oc(=O)n(-c2ccc(Cl)cc2)c1=O (stereo not drawn)	15*	i	-1.8	-11*	i	-10
COC(=O)c1sc(NC(=S)NNC(=O)c2c(Br)c(C)nn2C)c(C(=O)OC)c1C	6*	i	0.46	i	i	-11
OC(CNCc1ccc(-c2ccccc2)cc1)c1ccccc1 (stereo not drawn)	i	i	-0.06	i	i	-19
CC1(C)CC(=O)C(C(C2=C(O)CC(C)(C)CC2=O)c2ccc(Br)s2)C(=O)C1 (stereo not drawn)	i	i	-7.4*	i	i	-17
O=C(Oc1ccc2ccccc2c1Cl)N1CCCC1	i	i	-0.55	i	i	-10
CC(/C=N/n1c(-c2ccc(C)cc2)n[nH]c1=S)=C\c1ccco1	i	10*	-0.85	i	i	-6
Cc1ccc(NC(=O)Cn2c([N+](=O)[O-])cnc2C)cc1Cl	i	i	0.02	i	i	-5
COC(=O)c1cccc(NC(=O)CCNC(=O)c2ccco2)c1	i	i	0.52	i	i	-9
SMILES	KCNQ1 inh	KCNQ1 act	Kir21 inh	KCNK3 block	KCNK9 inh	hERG rescue
Cn1c(-c2ccc(Br)o2)nc2ccccc21	i	i	-0.01	i	i	-7
Cc1nc2ccccc2c2oc(C(=O)N3CCN(c4ccc([N+](=O)[O-])cc4)CC3)cc12	i	i	1.8	i	i	-17
CC(C)(C)c1ccc(-c2cc(C(=O)NNC(=O)Nc3ccccc3)c3ccccc3n2)cc1	i	i	0.62	-10*	i	-6
COc1ccc(-c2csc3ncnc(N4CCN(c5cccc(Cl)c5)CC4)c23)cc1	6*	i	0.27	i	i	-16
CC1(c2ccc([N+](=O)[O-])cc2)CC(C)(C)N(C(=O)c2ccccc2)c2ccccc21 (stereo not drawn)	6*	i	0.24	.	i	-17
O=C1C2C3c4ccccc4C(c4ccccc43)C2c2nc3ccccc3n21 (stereo not drawn)	i	i	1.9	i	-7.7*	-4
O=C(COC(=O)c1ccccc1NS(=O)(=O)c1ccc(Cl)cc1)NCc1ccccc1	i	i	-1.9	i	i	-11
